Laboratory results reported in article PMC3357394 (Organic & biomolecular chemistry, 2011).

Legend:
[1] = tested on: phenylephrine-induced contraction in rat aortic ring preparations with intact endothelium; conditions: Phe (1 μM)-contracted endothelium-intact rat aortic rings, 30-300 μM
How it was run: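 Endothelium-intact 3 mm thoracic aortic rings from male Sprague-Dawley rats (250–300 g) were held isometrically at 15 mN in Krebs solution (37°, 95% O2-5% CO2, pH≈7.4) and checked with 0.3 μM Phe then 1 μM ACh. After 60 min equilibration, rings were precontracted with 1 μM Phe and given cumulative water-dissolved test compound (30–300 μM). pD2 came from nonlinear fits of individual curves; mean±SEM, 3–5 rats/group.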

recombinant CD38 = target: T1, recombinant CD38 (Homo sapiens, UniProt P28907); experiment: Inhibition of the NADase; format: biochemical; conditions: for inhibitory activity against CD38 NADase (in words): recombinant CD38
T1 sequence (P28907 45-300): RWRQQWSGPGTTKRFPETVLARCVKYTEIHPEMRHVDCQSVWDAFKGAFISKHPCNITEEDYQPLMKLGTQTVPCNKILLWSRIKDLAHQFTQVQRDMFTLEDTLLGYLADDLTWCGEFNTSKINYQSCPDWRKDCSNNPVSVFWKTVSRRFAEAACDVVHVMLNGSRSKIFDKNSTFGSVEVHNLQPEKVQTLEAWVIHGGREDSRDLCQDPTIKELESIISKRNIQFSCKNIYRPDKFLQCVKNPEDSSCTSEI

CD38 = conditions: inhibitors of CD38; cited from earlier work
PC12 cells = conditions: cited from earlier work
[2] = target: NAD+ glycohydrolase activity of CD38; conditions: competitive inhibitor of NAD+ glycohydrolase activity of CD38; cited from earlier work

Row | Compound | IC50 (recombinant CD38) [mM] | inhibitory activity against CD38 NADase (in words) (recombinant CD38) | other results
1 | NC(=O)c1ccc[n+](COCCOc2ccc(Oc3ccccc3)cc2)c1.[Cl-] [Compound 4, 1-{[2-(4-phenoxy-phenoxy)ethoxy]methyl}-3-(aminocarbonyl)-pyridinium chloride] | 3.42 | weak inhibitory activities | vascular relaxing effect (in words) [1]: concentration-dependent relaxation
2 | NC(=O)c1ccc[n+]([C@@H]2O[C@H](COP(=O)(O)O)C(O)C2F)c1 (stereo partly drawn) [ara-F NMN] | – | – | Ki (CD38): nano-molar range
3 | NC(=O)c1c[n+](COCCOc2ccc(Oc3ccccc3)cc2)ccc1N.[Cl-] [Compound 14, 1-{[2-(4-phenoxy-phenoxy)ethoxy]methyl}-3-(aminocarbonyl)-4-amino-pyridiniu m chloride] | 4.8 | weak inhibitory activities | –
4 | NC(=O)c1ccc2c(ccc[n+]2COCCOc2ccc(Oc3ccccc3)cc2)c1.[Cl-] [Compound 13, 1-{[2-(4-phenoxy-phenoxy)ethoxy]methyl}-6-(aminocarbonyl)-quinolinium chloride] | 2.12 | weak inhibitory activities | –
5 | NC(=O)c1ccc[n+](COCCOc2cccc(C(F)(F)F)c2)c1.[Cl-] [Compound 6, 1-{[2-(3-trifluoromethyl-phenoxy)ethoxy]methyl}-3-(aminocarbonyl)-pyridinium chloride] | – | no affinity for CD38 | –
6 | COc1ccc(OCCOC[n+]2cccc(C(N)=O)c2)cc1.[Cl-] [Compound 3, 1-{[2-(4-methoxy-phenoxy)ethoxy]methyl}-3-(aminocarbonyl)-pyridinium chloride] | 11.4 | weak inhibitory activities | –
7 | NC(=O)c1ccc[n+](COCCOc2ccc([N+](=O)[O-])cc2)c1.[Cl-] [Compound 5, 1-{[2-(4-nitro-phenoxy)ethoxy]methyl}-3-(aminocarbonyl)-pyridinium chloride] | 5.65 | weak inhibitory activities | –
8 | NC(=O)c1ccc[n+](COCCCCOC[n+]2cccc(C(N)=O)c2)c1.[Cl-].[Cl-] [Compound 9, 1,4-dimethoxy-butylene-bis-N,N′-3-(aminocarbonyl)-pyridinium dichloride] | – | – | vascular relaxing effect (in words) [1]: no such vascular relaxing effect
9 | NC(=O)c1ccc[n+](COCCOc2cccc3cccnc23)c1.[Cl-] [Compound 7, 1-{[2-(8′-quinolyloxy)ethoxy]methyl}-3-(aminocarbonyl)-pyridinium chloride] | – | weak inhibitory activities | inhibition of acetylcholine (Ach)-induced Ca2+ increase (in words) (PC12 cells): significantly inhibited
10 | NC(=O)c1ccc[n+](COC/C=C/COc2cccc3cccnc23)c1.[Cl-] [Compound 12, (E)-1-{[4-(8′-quinolyloxy)but-2-enyloxy]methyl}-3-(aminocarbonyl)-pyridinium chloride] | – | weak inhibitory activities | –
11 | NC(=O)c1ccc[n+]([C@@H]2C[C@H](COP(=O)([O-])OP(=O)(O)OC[C@H]3O[C@@H](n4cnc5c(N)ncnc54)[C@H](O)[C@@H]3O)[C@@H](O)[C@H]2O)c1 [carba-NAD^+, dinucleotide carbanicotinamide adenine dinucleotide] | – | – | IC50 [2]: ~0.1 mM
